These results are taken from ChEMBL document CHEMBL3351949, “Substituted dithiazole piperazine benzamides as novel amyloid beta peptide reducing agents” (Bioorg Med Chem Lett, 2014).

Activity calls are given as the source filed them.

Data set [1] relates to CHO. Description: Toxicity against CHO cells assessed as induction of cell death up to 1 uM by MTT assay. The class given is cell-based, Cricetulus griseus. To be noted: chinese hamster. The method, boiled down:
(§1)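 Cytotoxicity in CHO cells measured by lactate dehydrogenase release and by MTT reduction. n=4 per group; ANOVA followed by Dunnett's post-hoc test.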

Data set [2] can be described thus: Drug level in brain of APP/PS1 double transgenic APdeltaE9 mouse 4 mg/kg, iv measured after 10 mins. The class given is ADME, organism-based. Details: dose 4 mg/kg, route intravenous. To be noted: read-out: Drug uptake. The method, boiled down:
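Mice given 4 mg/kg by intravenous injection; compound level measured in brain over time after dosing (about 10–20 min window).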

The target of data set [3] is Amyloid-beta precursor protein (Homo sapiens) (UniProt P05067). Description: Reduction in wild type APP751 (unknown origin) expressed in CHO cells assessed as increase in secreted APPalpha at 50 nM to 10 uM after 48 hrs by immunoblotting method. Type of data set: cell-based. The arrangement: scale not given: the % may be the effect or the level left. The method, boiled down:
(§2)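 48 h treatment of APP751wt-expressing CHO (7WD10) cells, DMSO control. Conditioned medium immunoblotted for sAPPα (6E10), sAPPβ (anti-sAPPβ-wt rabbit IgG) and total sAPP (63G). Detection by ECL, densitometric quantification.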
(A western blot detects proteins with antibodies after separation by electrophoresis.)

The target is the same in data set [4]. Description: Reduction in wild type APP751 (unknown origin) expressed in CHO cells at 1 uM after 48 hrs by immunoblotting method. The class given is cell-based. The method, boiled down:
(§3)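 CHO cells stably expressing APP751wt (7WD10) treated 48 h, duplicate wells, DMSO as control. Conditioned medium centrifuged and immunoprecipitated overnight with Ab9 (Aβ 1–16). Aβ detected by SDS-PAGE immunoblot with 6E10/82E1 and ECL, signals quantified by densitometry. Dose-response n=4; ANOVA with Dunnett's post-hoc test.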

Data set [5] has the same target. Description: Reduction in wild type APP751 (unknown origin) expressed in CHO cells at 100 nM after 48 hrs by immunoblotting method relative to untreated control. The class given is cell-based. The method, boiled down:
as §3

Data set [6] relates to CHO. Description: Toxicity against CHO cells assessed as induction of cell death up to 1 uM by LDH release assay. To be noted: chinese hamster. The class given is cell-based, Cricetulus griseus. The method in brief:
as §1
For orientation: LDH leaks from cells whose membrane has failed.

In data set [7] the target is Amyloid-beta precursor protein (Homo sapiens) (UniProt P05067). Briefly: Reduction in wild type APP751 (unknown origin) expressed in CHO cells at 500 nM after 48 hrs by immunoblotting method relative to untreated control. The class given is cell-based. The method, boiled down: as §3
Sequence of Amyloid-beta precursor protein (Homo sapiens) (P05067 whole entry, the tested form may be a part): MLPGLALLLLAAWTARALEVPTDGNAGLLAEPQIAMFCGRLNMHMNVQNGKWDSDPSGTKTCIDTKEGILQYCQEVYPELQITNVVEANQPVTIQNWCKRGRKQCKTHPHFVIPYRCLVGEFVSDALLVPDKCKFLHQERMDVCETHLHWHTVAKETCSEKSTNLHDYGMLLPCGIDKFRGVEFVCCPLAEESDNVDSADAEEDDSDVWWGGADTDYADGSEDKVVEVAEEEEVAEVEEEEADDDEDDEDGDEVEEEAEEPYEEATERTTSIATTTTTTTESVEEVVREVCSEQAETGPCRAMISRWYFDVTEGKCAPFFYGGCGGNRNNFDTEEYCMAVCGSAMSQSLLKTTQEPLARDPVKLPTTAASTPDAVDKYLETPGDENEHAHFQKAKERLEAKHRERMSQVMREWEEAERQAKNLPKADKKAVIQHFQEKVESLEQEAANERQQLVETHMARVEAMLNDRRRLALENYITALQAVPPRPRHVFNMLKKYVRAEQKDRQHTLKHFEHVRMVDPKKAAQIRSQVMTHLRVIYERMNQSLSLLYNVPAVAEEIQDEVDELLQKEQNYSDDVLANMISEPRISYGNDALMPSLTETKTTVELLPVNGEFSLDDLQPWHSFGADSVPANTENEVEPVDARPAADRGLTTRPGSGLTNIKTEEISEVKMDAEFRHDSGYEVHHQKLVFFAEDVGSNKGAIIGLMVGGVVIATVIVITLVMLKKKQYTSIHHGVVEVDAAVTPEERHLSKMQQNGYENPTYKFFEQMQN
The subject of data set [8] is Mus musculus. Description: Reduction in amyloid plaque numbers in APP/PS1 double transgenic APdeltaE9 mouse 0.5 mg/kg, ip dosed daily for 60 days starting from 4 to 6 months of age. Type of data set: functional. To be noted: 1440 h, route intraperitoneal. The method, boiled down:
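APP/PS1 double transgenic (APΔE9) mice dosed i.p. daily, 0.5 mg/kg body wt., from 4- to 6-months of age for 60 days. Amyloid plaque numbers counted in brain sections (cortex and hippocampus) versus vehicle-treated mice.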

Data set [9] addresses Amyloid-beta precursor protein (Homo sapiens) (UniProt P05067). Description: Reduction in wild type APP751 (unknown origin) expressed in CHO cells assessed as increase in c-terminal fragments at 50 nM to 10 uM after 48 hrs by immunoblotting method relative to untreated control. Type of data set: cell-based. The method, boiled down:
(§4)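 7WD10 CHO cells (APP751wt) treated 48 h versus DMSO controls. Cells lysed in buffer with protease inhibitors. Full-length APP and C-terminal fragments detected with CT15 antibody by SDS-PAGE immunoblot and ECL, quantified by densitometry. n=4; ANOVA with Dunnett's test.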

Data set [10] has the same target. Description: Reduction in wild type APP751 (unknown origin) expressed in CHO cells assessed as increase in secreted APPalpha at 50 nM to 10 uM after 48 hrs by immunoblotting method relative to untreated control. Type of data set: cell-based. The method, boiled down:
as §2

Data set [11] has the same target. Description: Reduction in wild type APP751 (unknown origin) expressed in CHO cells assessed as increase in alpha c-terminal fragments at 50 nM to 10 uM after 48 hrs by immunoblotting method relative to untreated control. The class given is cell-based. The method, boiled down:
as §4

Data set [12] can be described thus: Half life in brain of APP/PS1 double transgenic APdeltaE9 mouse 4 mg/kg, iv. Details: dose 4 mg/kg, route intravenous. The class given is ADME, organism-based.
Data set [13] deals with Amyloid-beta precursor protein (Homo sapiens) (UniProt P05067). Description: Reduction in wild type APP751 (unknown origin) expressed in CHO cells assessed as increase in beta c-terminal fragments at 50 nM to 10 uM after 48 hrs by immunoblotting method. The class given is cell-based. The method in brief: as §4
The target is the same in data set [14]. Description: Reduction in wild type APP751 (unknown origin) expressed in CHO cells at 1 uM after 48 hrs by immunoblotting method relative to untreated control. The class given is cell-based. The method in brief:
as §3

Data set [15] shares this target. Briefly: Reduction in wild type APP751 (unknown origin) expressed in CHO cells assessed as increase in secreted APPbeta at 50 nM to 10 uM after 48 hrs by immunoblotting method relative to untreated control. The class given is cell-based. The method in brief: as §2
In data set [16] the test system is CHO. Description: Toxicity against CHO cells assessed as induction of cell death at 10 uM by MTT assay. The class given is cell-based, Cricetulus griseus. To be noted: chinese hamster. The method in brief:
as §1
For orientation: Tetrazolium dyes change colour on reduction, which living cells bring about.

For data set [17], the target named is Amyloid-beta precursor protein (Homo sapiens) (UniProt P05067). Briefly: Reduction in wild type APP751 (unknown origin) expressed in CHO cells at 10 uM after 48 hrs by immunoblotting method relative to untreated control. Type of data set: cell-based. The method in brief:
as §3

Data set [18] shares this target. Description: Reduction in wild type APP751 (unknown origin) expressed in CHO cells assessed as increase in alpha c-terminal fragments at 50 nM to 10 uM after 48 hrs by immunoblotting method. The class given is cell-based. The arrangement: scale not given: the % may be the effect or the level left. The method in brief:
as §4

For data set [19], the system named is N2a. Description: Reduction in […] APP695 Sweden mutant (unknown origin) expressed in N2a cells by immunoblotting method. The class given is cell-based. To be noted: Homo sapiens. The method in brief: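 Neuro-2a cells stably expressing APP695swe treated at 1.0 μM. Aβ immunoprecipitated from conditioned medium with Ab9 antibody (Aβ 1–16) and detected by immunoblot with 6E10/82E1 mixture.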

Data set [20] relates to CHO. Description: Toxicity against CHO cells assessed as induction of cell death at 10 uM by LDH release assay. The class given is cell-based, Cricetulus griseus. To be noted: chinese hamster. The method in brief: as §1
The target of data set [21] is Amyloid-beta precursor protein (Homo sapiens) (UniProt P05067). Description: Reduction in wild type APP751 (unknown origin) expressed in CHO cells assessed as increase in full length APP level at 50 nM to 10 uM after 48 hrs by immunoblotting method. The class given is cell-based. The method in brief:
as §4

Data set [22] shares this target. Description: Reduction in wild type APP751 (unknown origin) expressed in CHO cells at 50 nM after 48 hrs by immunoblotting method relative to untreated control. The class given is cell-based. The method in brief:
as §3

As a reminder, the inhibition is the percentage by which the read-out fell short of the control. The inhibition in vivo is how much of the control response was suppressed. As a reminder, the half-life is the time needed for the level to fall by half in the phase considered. In the case of `NC(=O)c1ccc(N2CCN(c3nc(-c4cccc(O)c4)cs3)CC2)c(Nc2nc(-c3cccc(O)c3)cs2)c1`, the Activity entry in [1] was “Non-toxic”; in data set [3] it was 40%; in [6] it was “Non-toxic”; in data set [16] it was “Toxic”; in data set [18], 80%; in [20], “Toxic”. In addition, the concentration at 10 min in data set [2] came to 40 ng/mL. Also, the inhibition entry in data set [4] and in data set [19] was “Active” throughout. Also, the inhibition in data set [5] was 20%; in data set [7], 31%; in [9], “Dose-dependent effect”; in data set [10], “Dose-dependent effect”; in data set [11], “Dose-dependent effect”; in [14], 54%. In addition, the inhibition in data set [17] was 63%; in [21] it was “Dose-dependent effect”; in data set [22], 21%. The compound further showed an inhibition in vivo at 0.5 mg/kg in data set [8] of 39%. This compound also displayed a half-life in data set [12] of 6.7 min. The inhibition entry in data set [13] and in data set [15] was “inactive” each time.
